Measurements reported in PMC11977460 (European Heart Journal Open, 2025).

Columns and labels:
[1] = test system: myocardial fibrosis in T2D rat hearts; test: Myocardial fibrosis histology and immunofluorescence; type: in vivo; conditions: first set, 2 pmol·kg−1·min−1 s.c., 6 weeks; for decrease in WGA staining (extracellular matrix): n = 5-6; for decrease in Masson's trichrome staining: n = 6
[2] = test system: cardiac collagen in T2D rat hearts; type: in vivo; conditions: first set; Sircol assay; 2 pmol·kg−1·min−1 s.c., 6 weeks; n = 5-6
In short: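 Ventricular tissue came from diabetic rats after 6 weeks of pump-delivered peptide at 2 pmol·kg−1·min−1. Tissue was homogenized in acid-pepsin and reacted with Sircol dye. Collagen-dye pellets were spun down, rinsed with acetic acid and dissolved in alkali reagent. Soluble collagen was read as absorbance at 550 nm against standards.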

[3] = test system: SMAD2/3, NFATc3, ERK1/2, JNK, PKG/VASP in T2D rat hearts; type: in vivo; conditions: for cardiac cGMP-dependent pathway PKG/VASP (VASP phosphorylation): western blot, T2D lowered VASP phosphorylation by ≈60%
In short: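 Ventricles came from diabetic rats after 6 weeks of peptide infusion (2 pmol·kg−1·min−1) or sacubitril in drinking water (18 mg·kg−1·day−1). Tissue was lysed in RIPA with protease and phosphatase inhibitors and protein assayed by Bradford. Western blots: 12% SDS-PAGE, PVDF, 5% BSA block, primaries overnight at 4°C, GAPDH reference, three blots per condition. Antibody arrays: 5 µg protein dot-blotted onto PVDF, then probed with GAPDH as internal control.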

[4] = test system: ANP/cGMP concentrations in T2D rats; test: Cardiac and plasma ANP/cGMP measurement by ELISA; type: in vivo, rat; conditions: for increase in cardiac cGMP levels vs. T2D: acetylated samples, T2D tended to decrease ≈50%, n = 4-6; for increase in ANP plasma concentration: non-significant for MANP, P = 0.0967
[5] = test system: cultured rat cardiac fibroblasts; test: MTT proliferation assay; type: cell-based; conditions: 100 pM, 24 h, n = 6 independent cultures
In short: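 Ventricular fibroblasts came from normal Wistar rats by collagenase type V digestion and differential centrifugation, then were selected by 2-h adhesion in DMEM with 10% heat-inactivated FBS. On day 5 of culture, cells were exposed to peptide at 100 pM for 24 h. MTT (0.5 mg·mL−1 in Tyrode) was added for 1 h at 37°C and formazan dissolved in DMSO for absorbance reading. Six independent cultures were run.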

[6] = test system: cultured rat cardiac fibroblasts; test: Sircol collagen secretion assay on cell supernatants; type: cell-based; conditions: 100 pM, 24 h, n = 6 independent cultures
In short: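 Rat ventricular fibroblasts, isolated by collagenase digestion, were adhesion-selected and cultured 5 days in DMEM with 10% FBS. They were then exposed to peptide at 100 pM for 24 h. Culture supernatants were used directly in the Sircol dye-binding assay, with pellets rinsed and dissolved in alkali reagent; collagen was read against standards. Six independent cultures were run.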

[7] = test system: cultured rat cardiac fibroblasts; test: Western blots of SMAD2/3 and PKG/VASP in high-glucose-treated fibroblasts; type: cell-based; conditions: high glucose 24 h with 100 pM peptide, western blot; for decrease in SMAD2 phosphorylation levels: n = 3; for activation of PKG/VASP pathway (VASP phosphorylation at serine 239): n = 5
In short: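 Day-5 cultures of rat ventricular fibroblasts were given high glucose for 24 h, with or without peptide at 100 pM. Cells were lysed in RIPA with protease and phosphatase inhibitors, and proteins were separated by 12% SDS-PAGE and blotted to PVDF. Membranes were blocked in 5% BSA and probed overnight at 4°C, with GAPDH as housekeeper. Blots came from three or five independent cultures.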

[8] = test system: high-fat/streptozotocin-induced Type 2 diabetic (T2D) rats; test: Blood glucose and physiological parameters; type: in vivo, rat; conditions: for food intake / urine output / water intake / body weight: T2D animals, Supplementary Figures S1 and S2; for food intake / urine output / water intake: 24 h metabolic cages; for fasting plasma glucose at Week 6: first set, untreated T2D rose further to ≈500 mg·dL−1 at Week 6
In short: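 Male Wistar rats, 12 months old, 450 ± 25 g. Type 2 diabetes induced by a 60% kcal lard diet for 4 weeks, then three i.p. STZ doses of 40 mg·kg−1 (citrate, pH 4.5) on consecutive days; shams received citrate. Tail glucose was read by glucometer in conscious restrained rats after a 12-h fast. Treatment ran 6 weeks; rats were held singly in metabolic cages for 24 h before the end.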

[9] = regulated by clearance receptor (NPR-C) and peptidases; cited from earlier work
mongrel dogs = mongrel dogs following peptide administration; cited from earlier work
[10] = molecular target: insulin-degrading enzyme (IDE); conditions: relative to ANP; cited from earlier work
neprilysin (NEP) = conditions: cited from earlier work
[11] = first set, ELISA on ventricular tissue, 2 pmol·kg−1·min−1 s.c., 6 weeks, n = 6

| Molecule | decrease in WGA staining (extracellular matrix) [1] | decrease in Masson's trichrome staining [1] | cardiac cGMP-dependent pathway PKG/VASP (VASP phosphorylation) ([3]; first set, n = 3) | increase in cardiac ANP levels vs. T2D [4, 11] | increase in cardiac cGMP levels vs. T2D ([4]; first set, ELISA) | increase in ANP plasma concentration ([4]; first set, ELISA, n = 6) | increase in cardiac ANP levels vs. T2D ([4]; second set, ELISA, n = 5-7) | decrease in fibroblast proliferation [5] | decrease in collagen secretion [6] | decrease in SMAD2 phosphorylation levels [7] | activation of PKG/VASP pathway (VASP phosphorylation at serine 239) [7] | food intake [8] | urine output [8] | water intake [8] | body weight [8] | fasting plasma glucose at Week 6 ([8]; T2D rats) | half-life [9] | increase in plasma ANP (mongrel dogs) | increase in plasma cGMP (mongrel dogs) | other results |
| --- | --- | --- | --- | --- | --- | --- | --- | --- | --- | --- | --- | --- | --- | --- | --- | --- | --- | --- | --- | --- |
| atrial natriuretic peptide [ANP] | ≈ 50% | ≈ 50% | restored this pathway | no noticeable effect | attenuated | no noticeable effect | no noticeable effect | ≈ 20% | ≈ 30% | ≈ 55% | ≈ 2.3 fold | reduced | reduced | reduced | without affecting the body weight | remained unchanged | 3 min | ~1.5 fold | ~1.5 fold | increase in cardiac soluble collagen [2]: ≈ 25%; plasma ANP levels ([4]; second set, ELISA, n = 5-7): no noticeable effect |
| M-atrial natriuretic peptide [MANP] | ≈ 75% | ≈ 80% | restored this pathway | ≈ 2 fold | ≈ 5 fold | ≈ 20% | – | ≈ 20% | ≈ 30% | ≈ 55% | ≈ 2.3 fold | reduced | reduced | reduced | without affecting the body weight | remained unchanged | – | ~1.5 fold | ~1.5 fold | cardiac NFATc3 activation (phosphorylated inactivated protein levels) ([3]; first set, antibody array vs T2D controls, n = 4): significantly reduced NFATc3 activation; cardiac ERK1/2 activation (pERK/ERK) ([3]; first set, antibody array, T2D hearts, n = 4): markedly attenuated; lower SMAD3 phosphorylation levels compared with T2D animals ([3]; first set, cardiac tissue western blot, 2 pmol·kg−1·min−1 s.c., 6 weeks, n = 3): ≈ 55%; IC50 with insulin-degrading enzyme (IDE), higher than ANP [10]: 30 fold; resistance to NEP degradation (neprilysin (NEP)): resistant to NEP degradation |
| brain natriuretic peptide [BNP] | – | – | – | – | – | – | – | – | – | – | – | – | – | – | – | – | 20 min | – | – | – |
| CCOC(=O)[C@H](C)C[C@@H](Cc1ccc(-c2ccccc2)cc1)NC(=O)CCC(=O)O [SACU, Sacubitril sodium] | – | – | – | – | – | – | ≈ 50% | – | – | – | – | reduced | reduced | reduced | without affecting the body weight | – | – | – | – | level of ERK1/2 phosphorylation relative to GAPDH ([3]; second set, antibody array, n = 4): decreased; metabolic profile (blood glucose) ([8]; second set, T2D rats, SACU 18 mg·kg−1·day−1 in drinking water): same metabolic profiles as their counterparts |
